Measurements as given in ChEMBL document CHEMBL4425138, “Probing Lipophilic Adamantyl Group as the P1-Ligand for HIV-1 Protease Inhibitors: Design, Synthesis, Protein X-ray Structural Studies, and Biological Evaluation” (J Med Chem, 2016).

How the values were obtained:
Protease = Protease (Human immunodeficiency virus 1, UniProt Q9YQ12); experiment: Inhibition of HIV1 protease using Abz-NleF*-6 as substrate preincubated for 5 to 10 mins followed by substrate addition measured after 1 hr by fluorometric assay
[1] = system: Human immunodeficiency virus 1; experiment: Antiviral activity against multi-drug resistant HIV1B harboring protease L10I/L33I/M36I/M46I/F53L/K55R/I62V/L63P/A71V/G73S/V82A/L90M/I93L mutant infected in human MT4 cells by p24 assay; assay type: functional, organism-based; details: Human immunodeficiency virus 1, B
Summary of the method: (§1)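 MT-4 cells (1×10^4) infected with 50 TCID50 of virus and cultured across a range of compound concentrations. Virus was wild-type HIV-1 NL4-3 or a multidrug-resistant variant (HIV-1B, HIV-1C, or DRV-resistant P20). IC50 from p24 assay. Run in triplicate. Values are means (±1 SD) from two independent experiments.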

[2] = system: Human immunodeficiency virus 1; experiment: Antiviral activity against darunavir resistant HIV1 harboring protease L10I/I15V/K20R/L24I/V32I/M36I/M46L/L63P/A71T/V82A/L89M mutant at 20 passages infected in human MT4 cells by p24 assay; assay type: functional, organism-based; details: Human immunodeficiency virus 1, MT4; summary of the method: as §1
[3] = system: Human immunodeficiency virus 1; experiment: Antiviral activity against multi-drug resistant HIV1C harboring protease L10I/I15V/K20R/L24I/M36I/M46L/I54V/I62V/L63P/K70Q/V82A/L89M mutant infected in human MT4 cells by p24 assay; assay type: functional, organism-based; details: Human immunodeficiency virus 1, C; summary of the method: as §1
[4] = system: Human immunodeficiency virus; experiment: Antiviral activity against HIV1 […] infected in human MT2 cells by MTT assay; assay type: functional, organism-based; details: Human immunodeficiency virus 1, MT2
Summary of the method: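 MT-2 human T-lymphoid cells infected with 100 TCID50 of HIV-1 LAI and cultured with each inhibitor. IC50 read by MTT assay. Run in triplicate. Values are means (±1 SD) from two independent experiments.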

[5] = system: Human immunodeficiency virus 1; experiment: Antiviral activity against wild type HIV1 NL4-3 infected in human MT4 cells by p24 assay; assay type: functional, organism-based; details: Human immunodeficiency virus 1, NL4-3, MT4
Summary of the method: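 MT-4 cells (1×10^4) infected with 50 TCID50 of virus and cultured across a range of compound concentrations. IC50 from p24 assay. Run in triplicate. Values are means (±1 SD) from two independent experiments.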

Protease, sequence (Q9YQ12 whole entry): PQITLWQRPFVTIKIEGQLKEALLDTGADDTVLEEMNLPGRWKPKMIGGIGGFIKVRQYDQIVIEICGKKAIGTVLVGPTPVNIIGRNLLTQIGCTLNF

Compound	Ki (Protease)	IC50 [1]	IC50 [2]	IC50 [3]	IC50 [4]	IC50 [5]
COc1ccc(S(=O)(=O)N(CC(C)C)C[C@@H](O)[C@H](CC23CC4CC(CC(C4)C2)C3)NC(=O)O[C@@H]2CO[C@@H]3OCC[C@@H]32)cc1	1 nM					
CC(C)CN(C[C@@H](O)[C@H](Cc1ccccc1)NC(=O)O[C@H]1CO[C@H]2OCC[C@H]21)S(=O)(=O)c1ccc(N)cc1		43 nM	87 nM	30 nM		
COc1ccc(S(=O)(=O)N(Cc2ccccc2)C[C@@H](O)[C@H](CC23CC4CC(CC(C4)C2)C3)NC(=O)O[C@H]2CO[C@H]3OCC[C@H]32)cc1	8.5 nM				310 nM	
COc1ccc(S(=O)(=O)N(CC(C)C)C[C@@H](O)[C@H](CC23CC4CC(CC(C4)C2)C3)NC(=O)O[C@H]2CO[C@H]3OCC[C@H]32)cc1	0.48 nM	> 1000 nM	> 1000 nM	360 nM	32 nM	15 nM
COc1ccc(S(=O)(=O)N(CC(C)C)C[C@@H](O)[C@H](CC23CC4CC(CC(C4)C2)C3)NC(=O)O[C@@H]2CO[C@@H]3OCCC[C@@H]32)cc1	24 nM				> 1000 nM	
CC(C)CN(C[C@@H](O)[C@H](CC12CC3CC(CC(C3)C1)C2)NC(=O)O[C@H]1CO[C@H]2OCC[C@H]21)S(=O)(=O)c1ccc(N)cc1	0.73 nM				60 nM	
CC(C)CN(C[C@@H](O)[C@H](CC12CC3CC(CC(C3)C1)C2)NC(=O)O[C@H]1CCOC1)S(=O)(=O)c1ccc(N)cc1	3.4 nM				580 nM	
COc1ccc(S(=O)(=O)N(C[C@@H](O)[C@H](CC23CC4CC(CC(C4)C2)C3)NC(=O)O[C@H]2CO[C@H]3OCC[C@H]32)c2ccccc2)cc1	1.1 nM					
CC(C)CN(C[C@@H](O)[C@H](Cc1ccccc1)NC(=O)O[C@H]1CCOC1)S(=O)(=O)c1ccc(N)cc1		860 nM	> 1000 nM	430 nM		17 nM
COc1ccc(S(=O)(=O)N(CC(C)C)C[C@@H](O)[C@H](CC23CC4CC(CC(C4)C2)C3)NC(=O)O[C@H]2CO[C@H]3OCCC[C@H]32)cc1	1.9 nM				460 nM	
COc1ccc(S(=O)(=O)N(CC(C)C)C[C@@H](O)[C@H](CC23CC4CC(CC(C4)C2)C3)NC(=O)O[C@H]2CCOC2)cc1	0.54 nM	> 1000 nM	> 1000 nM	> 1000 nM	39 nM	460 nM
COc1ccc(S(=O)(=O)N(CC(C)C)C[C@@H](O)[C@H](CC23CC4CC(CC(C4)C2)C3)NC(=O)O[C@@H]2CCOC2)cc1	2.8 nM					
